In brackets after ≈: the same amount, converted by molar mass.
How the values were obtained:
Format in all cases: functional
Escherichia coli = assay: Antibacterial activity against Escherichia coli
Method in brief: (§1)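 Twofold serial broth dilution in tubes, triplicate. Ten tubes of seeded broth (2 mL each); compound added as a 1 mg/mL DMF solution to the first tube, then serially transferred. Bacteria inoculated at 2×10^5 cfu/mL and incubated at 37 °C for 18–24 h. MIC (µg/mL) read visually. DMF solvent, positive growth and standard drug controls run alongside.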

Candida albicans = assay: Antifungal activity against Candida albicans
Method in brief: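 For Candida albicans: broth double-dilution in tubes, run in triplicate. Compound added as a 1 mg/mL DMF solution to the first of ten seeded-broth tubes (2 mL), then serially diluted by transfer. Fungal inoculum 5×10^5 cfu/mL; incubation at 30 °C for 48 h. MIC (µg/mL) by visual reading. Controls were DMF solvent, positive growth and standard drug.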

Staphylococcus aureus = assay: Antibacterial activity against Staphylococcus aureus; method in brief: as §1
Pseudomonas aeruginosa = assay: Antibacterial activity against Pseudomonas aeruginosa; method in brief: as §1
Proteus vulgaris = assay: Antibacterial activity against Proteus vulgaris; method in brief: as §1

SMILES | MIC (Escherichia coli) | MIC (Candida albicans) | MIC (Staphylococcus aureus) | MIC (Pseudomonas aeruginosa) | MIC (Proteus vulgaris)
COc1cc(NC(=O)c2cc3c(CO)cnc(C)c3o/c2=N\c2ccc(C(N)=O)cc2)cc(OC)c1 | 50 µg/mL (≈ 102 µM) | 25 µg/mL (≈ 51.2 µM) | 50 µg/mL (≈ 102 µM) | 50 µg/mL (≈ 102 µM) | 50 µg/mL (≈ 102 µM)
CCc1cccc(/N=c2\oc3c(C)ncc(CO)c3cc2C(=O)Nc2ccccc2)c1 | 100 µg/mL (≈ 242 µM) | 100 µg/mL (≈ 242 µM) | 100 µg/mL (≈ 242 µM) | 100 µg/mL (≈ 242 µM) | 100 µg/mL (≈ 242 µM)
Cc1cccc(/N=c2\oc3c(C)ncc(CO)c3cc2C(=O)Nc2ccccc2)c1 | 100 µg/mL (≈ 250 µM) | 100 µg/mL (≈ 250 µM) | 100 µg/mL (≈ 250 µM) | 100 µg/mL (≈ 250 µM) | 100 µg/mL (≈ 250 µM)
Cc1cccc(NC(=O)c2cc3c(CO)cnc(C)c3o/c2=N\c2cccc(Cl)c2)c1 | 50 µg/mL (≈ 115 µM) | 50 µg/mL (≈ 115 µM) | 100 µg/mL (≈ 230 µM) | 50 µg/mL (≈ 115 µM) | 100 µg/mL (≈ 230 µM)
Cc1ccc(NC(=O)c2cc3c(CO)cnc(C)c3o/c2=N\c2ccccc2I)cc1 | 50 µg/mL (≈ 95.2 µM) | 50 µg/mL (≈ 95.2 µM) | 25 µg/mL (≈ 47.6 µM) | 50 µg/mL (≈ 95.2 µM) | 100 µg/mL (≈ 190 µM)
Cc1ncc(CO)c2cc(C(=O)Nc3ccccc3)/c(=N/c3ccc4c(c3)OCO4)oc12 | 25 µg/mL (≈ 58.2 µM) | 50 µg/mL (≈ 116 µM) | 50 µg/mL (≈ 116 µM) | 50 µg/mL (≈ 116 µM) | 50 µg/mL (≈ 116 µM)
CCc1ccc(NC(=O)c2cc3c(CO)cnc(C)c3o/c2=N\c2ccc3c(c2)OCO3)cc1 | 50 µg/mL (≈ 109 µM) | 12.5 µg/mL (≈ 27.3 µM) | 100 µg/mL (≈ 219 µM) | 50 µg/mL (≈ 109 µM) | 50 µg/mL (≈ 109 µM)
Cc1cccc(/N=c2\oc3c(C)ncc(CO)c3cc2C(=O)Nc2ccccc2C)c1 | 50 µg/mL (≈ 121 µM) | 12.5 µg/mL (≈ 30.2 µM) | 100 µg/mL (≈ 242 µM) | 50 µg/mL (≈ 121 µM) | 25 µg/mL (≈ 60.5 µM)
Cc1ccc(NC(=O)c2cc3c(CO)cnc(C)c3o/c2=N\c2cccc(Cl)c2)cc1 | 50 µg/mL (≈ 115 µM) | 25 µg/mL (≈ 57.6 µM) | 50 µg/mL (≈ 115 µM) | 50 µg/mL (≈ 115 µM) | 50 µg/mL (≈ 115 µM)
CCOC(=O)c1ccc(/N=c2\oc3c(C)ncc(CO)c3cc2C(=O)Nc2ccccc2)cc1 | 50 µg/mL (≈ 109 µM) | 50 µg/mL (≈ 109 µM) | 50 µg/mL (≈ 109 µM) | 50 µg/mL (≈ 109 µM) | 50 µg/mL (≈ 109 µM)
Cc1ccc(NC(=O)c2cc3c(CO)cnc(C)c3o/c2=N\c2ccc(Br)cc2)cc1 | 50 µg/mL (≈ 105 µM) | 25 µg/mL (≈ 52.3 µM) | 25 µg/mL (≈ 52.3 µM) | 50 µg/mL (≈ 105 µM) | 50 µg/mL (≈ 105 µM)
COc1cccc(/N=c2\oc3c(C)ncc(CO)c3cc2C(=O)Nc2ccc(C)cc2)c1 | 25 µg/mL (≈ 58.2 µM) | 50 µg/mL (≈ 116 µM) | 50 µg/mL (≈ 116 µM) | 50 µg/mL (≈ 116 µM) | 100 µg/mL (≈ 233 µM)
Cc1ccc2nc(-c3ccc(/N=c4\oc5c(C)ncc(CO)c5cc4C(=O)Nc4ccccc4)cc3)sc2c1 | 25 µg/mL (≈ 46.9 µM) | 50 µg/mL (≈ 93.9 µM) | 100 µg/mL (≈ 188 µM) | 100 µg/mL (≈ 188 µM) | 50 µg/mL (≈ 93.9 µM)
COc1ccc(/N=c2\oc3c(C)ncc(CO)c3cc2C(=O)Nc2cccc(C)c2)c(OC)c1 | 50 µg/mL (≈ 109 µM) | 50 µg/mL (≈ 109 µM) | 50 µg/mL (≈ 109 µM) | 25 µg/mL (≈ 54.4 µM) | 50 µg/mL (≈ 109 µM)
O=C(O)c1cn(C2CC2)c2cc(N3CCNCC3)c(F)cc2c1=O [CIPROFLOXACIN] | 25 µg/mL (≈ 75.4 µM) |  |  |  | 12.5 µg/mL (≈ 37.7 µM)
CCOc1ccc(/N=c2\oc3c(C)ncc(CO)c3cc2C(=O)Nc2cccc(C)c2)cc1 | 50 µg/mL (≈ 113 µM) | 50 µg/mL (≈ 113 µM) | 50 µg/mL (≈ 113 µM) | 25 µg/mL (≈ 56.4 µM) | 50 µg/mL (≈ 113 µM)
COc1ccc(NC(=O)c2cc3c(CO)cnc(C)c3o/c2=N\c2ccc(Cl)c(Cl)c2)cc1 | 25 µg/mL (≈ 51.6 µM) | 12.5 µg/mL (≈ 25.8 µM) | 12.5 µg/mL (≈ 25.8 µM) | 25 µg/mL (≈ 51.6 µM) | 25 µg/mL (≈ 51.6 µM)
Cc1ccc(NC(=O)c2cc3c(CO)cnc(C)c3o/c2=N\c2ccc(Cl)c(Cl)c2)cc1 | 100 µg/mL (≈ 214 µM) | 25 µg/mL (≈ 53.4 µM) | 100 µg/mL (≈ 214 µM) | 50 µg/mL (≈ 107 µM) | 50 µg/mL (≈ 107 µM)

SMILES | MIC (Escherichia coli) | MIC (Candida albicans) | MIC (Staphylococcus aureus) | MIC (Pseudomonas aeruginosa) | MIC (Proteus vulgaris)
Cc1ccc(/N=c2\oc3c(C)ncc(CO)c3cc2C(=O)Nc2ccccc2C)cc1C | 50 µg/mL (≈ 117 µM) | 100 µg/mL (≈ 234 µM) | 100 µg/mL (≈ 234 µM) | 25 µg/mL (≈ 58.5 µM) | 50 µg/mL (≈ 117 µM)
Cc1cccc(NC(=O)c2cc3c(CO)cnc(C)c3o/c2=N\c2ccccc2)c1 | 50 µg/mL (≈ 125 µM) | 12.5 µg/mL (≈ 31.3 µM) | 100 µg/mL (≈ 250 µM) | 25 µg/mL (≈ 62.6 µM) | 50 µg/mL (≈ 125 µM)
Cc1ccc(/N=c2\oc3c(C)ncc(CO)c3cc2C(=O)Nc2cccc(C)c2)cc1 | 50 µg/mL (≈ 121 µM) | 50 µg/mL (≈ 121 µM) | 50 µg/mL (≈ 121 µM) | 50 µg/mL (≈ 121 µM) | 50 µg/mL (≈ 121 µM)
Cc1ncc(CO)c2cc(C(=O)Nc3ccccc3)/c(=N/c3ccccc3)oc12 | 25 µg/mL (≈ 64.9 µM) | 50 µg/mL (≈ 130 µM) | 50 µg/mL (≈ 130 µM) | 50 µg/mL (≈ 130 µM) | 50 µg/mL (≈ 130 µM)
CCc1ccc(/N=c2\oc3c(C)ncc(CO)c3cc2C(=O)Nc2ccccc2)cc1 | 50 µg/mL (≈ 121 µM) | 50 µg/mL (≈ 121 µM) | 50 µg/mL (≈ 121 µM) | 50 µg/mL (≈ 121 µM) | 50 µg/mL (≈ 121 µM)
COc1ccccc1/N=c1\oc2c(C)ncc(CO)c2cc1C(=O)Nc1ccc(C)cc1 | 50 µg/mL (≈ 116 µM) | 25 µg/mL (≈ 58.2 µM) | 100 µg/mL (≈ 233 µM) | 50 µg/mL (≈ 116 µM) | 100 µg/mL (≈ 233 µM)
OC(Cn1cncn1)(Cn1cncn1)c1ccc(F)cc1F [FLUCONAZOLE] |  | 50 µg/mL (≈ 163 µM) |  |  | 
Cc1ccc(NC(=O)c2cc3c(CO)cnc(C)c3o/c2=N\c2ccc(Oc3ccccc3)cc2)cc1 | 50 µg/mL (≈ 102 µM) | 12.5 µg/mL (≈ 25.4 µM) | 50 µg/mL (≈ 102 µM) | 50 µg/mL (≈ 102 µM) | 50 µg/mL (≈ 102 µM)
COc1ccc(/N=c2\oc3c(C)ncc(CO)c3cc2C(=O)Nc2cccc(C)c2)cc1OC | 50 µg/mL (≈ 109 µM) | 50 µg/mL (≈ 109 µM) | 50 µg/mL (≈ 109 µM) | 100 µg/mL (≈ 218 µM) | 100 µg/mL (≈ 218 µM)
Cc1ncc(CO)c2cc(C(=O)Nc3ccccc3)/c(=N/c3ccc(Oc4ccccc4)cc3)oc12 | 25 µg/mL (≈ 52.4 µM) | 50 µg/mL (≈ 105 µM) | 50 µg/mL (≈ 105 µM) | 50 µg/mL (≈ 105 µM) | 50 µg/mL (≈ 105 µM)
COc1cc(/N=c2\oc3c(C)ncc(CO)c3cc2C(=O)Nc2cccc(C)c2)cc(OC)c1 | 100 µg/mL (≈ 218 µM) | 12.5 µg/mL (≈ 27.2 µM) | 25 µg/mL (≈ 54.4 µM) | 50 µg/mL (≈ 109 µM) | 100 µg/mL (≈ 218 µM)
COc1cc(/N=c2\oc3c(C)ncc(CO)c3cc2C(=O)Nc2ccccc2)cc(OC)c1 | 50 µg/mL (≈ 112 µM) | 100 µg/mL (≈ 224 µM) | 50 µg/mL (≈ 112 µM) | 25 µg/mL (≈ 56.1 µM) | 50 µg/mL (≈ 112 µM)
Cc1cccc(NC(=O)c2cc3c(CO)cnc(C)c3o/c2=N\c2ccc(C)c(C)c2)c1 | 25 µg/mL (≈ 58.5 µM) | 12.5 µg/mL (≈ 29.2 µM) | 50 µg/mL (≈ 117 µM) | 12.5 µg/mL (≈ 29.2 µM) | 50 µg/mL (≈ 117 µM)
CCc1ccccc1/N=c1\oc2c(C)ncc(CO)c2cc1C(=O)Nc1ccc(C)cc1 | 50 µg/mL (≈ 117 µM) | 50 µg/mL (≈ 117 µM) | 50 µg/mL (≈ 117 µM) | 50 µg/mL (≈ 117 µM) | 50 µg/mL (≈ 117 µM)
Cc1cc(C)cc(/N=c2\oc3c(C)ncc(CO)c3cc2C(=O)Nc2ccccc2C)c1 | 100 µg/mL (≈ 234 µM) | 100 µg/mL (≈ 234 µM) | 100 µg/mL (≈ 234 µM) | 50 µg/mL (≈ 117 µM) | 100 µg/mL (≈ 234 µM)
COc1ccc(NC(=O)c2cc3c(CO)cnc(C)c3o/c2=N\c2ccc(Cl)c(Cl)c2)c(OC)c1 | 50 µg/mL (≈ 97.2 µM) | 50 µg/mL (≈ 97.2 µM) | 50 µg/mL (≈ 97.2 µM) | 50 µg/mL (≈ 97.2 µM) | 50 µg/mL (≈ 97.2 µM)
Cc1ncc(CO)c2cc(C(=O)Nc3ccccc3F)/c(=N/c3ccc(C(F)(F)F)cc3)oc12 | 50 µg/mL (≈ 106 µM) | 25 µg/mL (≈ 53 µM) | 50 µg/mL (≈ 106 µM) | 50 µg/mL (≈ 106 µM) | 100 µg/mL (≈ 212 µM)
COc1ccc(NC(=O)c2cc3c(CO)cnc(C)c3o/c2=N\c2ccc(OC)c(OC)c2)c(OC)c1 | 50 µg/mL (≈ 98.9 µM) | 50 µg/mL (≈ 98.9 µM) | 25 µg/mL (≈ 49.5 µM) | 50 µg/mL (≈ 98.9 µM) | 50 µg/mL (≈ 98.9 µM)
